The test system of data set [1] is HT-1080. Kind of data set: Induction of autophagy in human HT1080 cells assessed as upregulation of beclin 1 at 10 uM by Western blotting analysis. The format is functional, cell-based. The conditions noted are these: TDE = time-dependent effect. In outline:
(§1)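 HT1080 cells exposed to 10 μM for 6, 12, 18 and 24 h, then lysed in Hepes pH 7.4/Triton buffer at 4 °C for 60 min. Equal protein run on 12% SDS-PAGE, blotted to nitrocellulose, probed for beclin 1 and LC3, ECL detection. Densities taken relative to β-actin, n = 3.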
(Immunoblotting shows a protein as a band on a membrane.)

For data set [2], the system named is HT-1080. Kind of data set: Induction of apoptosis in human HT1080 cells assessed as downregulation of ICAD at 10 uM pretreated with 3MA for 1 hr prior to compound addition measured after 24 hrs by Western blotting analysis. The format is functional, cell-based. In outline:
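HT1080 cells pretreated 1 h with 1 mM 3MA or 1 nM rapamycin, then co-incubated with 10 μM for 24 h. Adherent and floating cells lysed in Hepes pH 7.4/Triton buffer. 12% SDS-PAGE, nitrocellulose, antibodies against Fas, FADD, caspase-8, caspase-3, PARP and ICAD, ECL detection. Densities normalized to β-actin; n = 3.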

The test system of data set [3] is HT-1080. The data set is described as follows: Induction of apoptosis in human HT1080 cells assessed as change in procaspase-9 expression level at 10 uM after 6 to 24 hrs by Western blotting analysis. The format is functional, cell-based. A digest of the protocol: (§2)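 HT1080 cells treated with 10 μM for 6, 12, 18 and 24 h. Adherent and floating cells lysed 60 min at 4 °C in Hepes pH 7.4/1% Triton X-100 buffer with phosphatase and protease inhibitors. Equal protein run on 12% SDS-PAGE, transferred to nitrocellulose, probed with specific antibodies, HRP/ECL detection. Band density normalized to β-actin; n = 3.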

Data set [4] has as its system HT-1080. The data set is described as follows: Cytotoxicity against human HT1080 cells assessed as growth inhibition at 10 uM pretreated with z-LEHD-FMK for 1 hr prior to compound addition measured after 24 hrs by MTT assay. The format is functional, cell-based. In outline:
(§3)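 HT1080 seeded 0.8 × 10^4 cells/well. MTT 2 h at 37 °C, formazan in DMSO, A492 read. Inhibition % calculated against untreated and blank wells.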
Background: Formazan colour is commonly taken as a measure of viable cells.

Data set [5] has as its system HT-1080. The data set is described as follows: Induction of apoptosis in human HT1080 cells assessed as change in BAX expression at 10 uM after 6 to 24 hrs by Western blotting analysis. The format is functional, cell-based. A digest of the protocol:
as §2

The subject of another data set is A-431. Kind of data set: Cytotoxicity against human A431 cells assessed as growth inhibition after 24 hrs by MTT assay. The format is functional, cell-based. In outline:
(§4)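 Seeded 0.8 × 10^4 cells/well, cultured 24 h, then exposed to 0, 10, 20, 40 or 80 μM for 24 h (DMSO <0.05%) in RPMI 1640 or MEM with 10% FBS. Adherent lines rinsed with PBS, given MTT 2 h at 37 °C. Suspension lines (U937, HL60) given MTT 2 h, then centrifuged. Formazan dissolved in DMSO, A492 read. Inhibition % = (control − sample)/(control − blank) × 100.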

The test system of data set [6] is HT-1080. Kind of data set: Induction of autophagy in human HT1080 cells assessed as conversion from LC31to LC32 at 10 uM by Western blotting analysis. The format is functional, cell-based. The settings on record: TDE = time-dependent effect. A digest of the protocol: as §1
Data set [7] relates to HT-1080. The data set is described as follows: Induction of autophagy in human HT1080 cells assessed as increase in autophagy ratio at 10 uM pretreated with 3MA for 1 hr prior to compound addition measured after 24 hrs by MDC staining-based FACS flow cytometric analysis. The format is functional, cell-based. A digest of the protocol: (§5)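 HT1080 cells seeded at 3 × 10^5 per flask and grown 24 h. Pretreated 1 h with 1 mM 3MA or 1 nM rapamycin, then 10 μM for 24 h. Collected cells stained with 0.05 mM MDC at 37 °C for 1 h. MDC-positive ratio measured by flow cytometry, n = 3, mean ± SD.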
In general terms: A flow cytometer gives signals particle by particle.

Data set [8] deals with HT-1080. The data set is described as follows: Induction of autophagy in human HT1080 cells assessed as increase in autophagy ratio at 10 uM pretreated with rapamycin for 1 hr prior to compound addition measured after 24 hrs by MDC staining-based FACS flow cytometric analysis. The format is functional, cell-based. In outline: as §5
The next data set relates to HeLa. The data set is described as follows: Cytotoxicity against human HeLa cells assessed as growth inhibition after 24 hrs by MTT assay. The format is functional, cell-based. A digest of the protocol: as §4
In data set [9] the test system is HT-1080. Kind of data set: Induction of apoptosis in human HT1080 cells expressing beclin 1 siRNA assessed as increase in PARP cleavage at 10 uM after 24 hrs by Western blotting relative to control. The format is functional, cell-based. In outline:
(§6)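 Beclin 1 or nonspecific siRNA transfected into HT1080 cells (5 × 10^5 seeded a day earlier; transfection mixture for 7 h at 37 °C, then normal medium, 24 h before harvest). Cells then got 10 μM for 24 h. Adherent plus floating cells lysed in Hepes pH 7.4/Triton buffer at 4 °C for 60 min. Equal protein on 12% SDS-PAGE, nitrocellulose, ECL. Bands normalized to β-actin, n = 3.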

For data set [10], the system named is HT-1080. The data set is described as follows: Induction of apoptosis in human HT1080 cells expressing beclin 1 siRNA assessed as increase in procaspase-8 cleavage at 10 uM after 24 hrs by Western blotting analysis relative to control. The format is functional, cell-based. In outline: as §6
A further data set relates to PBMC. Kind of data set: Cytotoxicity against human PBMC at 10 to 20 uM after 24 to 48 hrs by MTT assay. The format is cell-based. In outline:
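PBMC from fresh blood of three healthy male donors. Blood diluted 1:3 in PBS, layered on Ficoll-Hypaque (1.077 g/mL), spun 900g 30 min. Band washed 400g 10 min, cells resuspended in complete RPMI-1640 in 96-well plates. Treated with 0, 10, 20, 40 or 80 μM for 24 and 48 h, then MTT. Means ± SD of three independent experiments.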

The next data set has as its system A375-S2. Kind of data set: Cytotoxicity against human A375-S2 cells assessed as growth inhibition after 24 hrs by MTT assay. The format is functional, cell-based. In outline: as §4
In data set [11] the test system is HT-1080. Kind of data set: Induction of apoptosis in human HT1080 cells assessed as increase in FADD protein expression at 10 uM after 6 to 24 hrs by Western blotting analysis. The format is functional, cell-based. In outline:
as §2

Another data set deals with HCT-116. Kind of data set: Cytotoxicity against human HCT116 cells assessed as growth inhibition after 24 hrs by MTT assay. The format is functional, cell-based. A digest of the protocol:
as §4

For the next data set, the system named is HL-60. The data set is described as follows: Cytotoxicity against human HL60 cells assessed as growth inhibition after 24 hrs by MTT assay. The format is functional, cell-based. In outline:
as §4

The test system of data set [12] is HT-1080. The data set is described as follows: Induction of apoptosis in human HT1080 cells assessed as change in cytochrome C expression at 10 uM after 6 to 24 hrs by Western blotting analysis. The format is functional, cell-based. A digest of the protocol: as §2
Data set [13] has as its system HT-1080. The data set is described as follows: Induction of apoptosis in human HT1080 cells assessed as accumulation in subG1 phase at 10 uM after 24 hrs by propidium iodide staining-based FACS flow cytometric analysis (reference value: 0.32%). The format is functional.
Data set [14] deals with HT-1080. Kind of data set: Induction of apoptosis in human HT1080 cells assessed as change in BCL2 expression at 10 uM after 6 to 24 hrs by Western blotting analysis. The format is functional, cell-based. A digest of the protocol: as §2
In data set [15] the test system is HT-1080. Kind of data set: Cytotoxicity against human HT1080 cells assessed as growth inhibition at 10 uM pretreated with z-DEVD-FMK for 1 hr prior to compound addition measured after 24 hrs by MTT assay. The format is functional, cell-based. In outline:
as §3

In data set [16] the test system is HT-1080. Kind of data set: Induction of apoptosis in human HT1080 cells assessed as PARP cleavage at 10 uM after 6 to 24 hrs by Western blotting analysis. The format is functional, cell-based. In outline: as §2
The subject of data set [17] is HT-1080. Kind of data set: Induction of apoptosis in human HT1080 cells expressing beclin 1 siRNA assessed as reversal of beclin 1 upregulation at 10 uM after 24 hrs by Western blotting analysis relative to control. The format is functional, cell-based. A digest of the protocol: as §6
A further data set relates to MCF7. Kind of data set: Cytotoxicity against human MCF7 cells assessed as growth inhibition after 24 hrs by MTT assay. The format is functional, cell-based. In outline:
as §4

Each structure is given as a SMILES string. Calls of active or inactive are those of the source. The rule behind the calls is not given here.

Take `C=C1C(=O)O[C@@H]2C[C@@]1(C)[C@@H]1C(=O)[C@]3(O)O[C@]14[C@@]2(C)OC(=O)[C@@]4(O)CC[C@H]1[C@H]3[C@H](O)C=C2CC=CC(=O)[C@@]21C` [PHYSALIN A]: the Activity entry is “tde” with HT-1080 [1], “tde” with HT-1080 [6], “Non-toxic” in the data set on PBMC and 27.79% in the data set on HT-1080 [13]. The outcome in the data set on HT-1080 [2], with HT-1080 [8], in the data set with HT-1080 [9], with HT-1080 [10], in the data set on HT-1080 [11] and with HT-1080 [16] was Active. The result in the data set on HT-1080 [17] was Active. For the same molecule, the result in the data set with HT-1080 [3], in the data set on HT-1080 [5], in the data set with HT-1080 [7], with HT-1080 [12] and with HT-1080 [14] was inactive. For the same molecule, the “growth inhibition (GI)” value with HT-1080 [4] was “inactive”. Moreover, the “growth inhibition (GI)” value in the data set on A-431, in the data set with HeLa, in the data set with A375-S2, with HCT-116, in the data set on HL-60 and in the data set with MCF7 was “Dose-dependent effect” each time. Further, in the data set with HT-1080 [15], the “growth inhibition (GI)” value was “Active”.

(Values after ChEMBL document CHEMBL2380219, “Physalin A induces apoptotic cell death and protective autophagy in HT1080 human fibrosarcoma cells” (J Nat Prod, 2013).)
